Assay results taken from ChEMBL document CHEMBL1148327, “Arylcyanoguanidines as activators of Kir6.2/SUR1K ATP channels and inhibitors of insulin release” (J Med Chem, 2004).

Key:
[1] = test system: Beta-TC6; experiment: In vitro efficacy to inhibit glucose stimulated insulin release in beta-TC6 cells […]; type: functional
[2] = test system: Beta-TC6; experiment: In vitro ability to inhibit glucose stimulated insulin release in beta-TC6 cells […]; type: functional, cell-based; details: Mus musculus
[3] = test system: Beta-TC3; experiment: Ability to repolarize beta-TC3 cell membrane potential; type: functional, cell-based, Rattus norvegicus; details: Mus musculus
[4] = test system: Beta-TC3; experiment: Ability to repolarize beta-TC3 cell membrane potential; Not significant; type: functional, cell-based, Rattus norvegicus
[5] = test system: Beta-TC6; experiment: In vitro ability to inhibit glucose stimulated insulin release in beta-TC6 cells […]; Not active; type: functional, cell-based
[6] = organism: Rattus norvegicus; experiment: Relaxation of phenylephrine precontracted rat isolated aorta rings.; type: functional, organism-based
[7] = test system: A10; experiment: Effect on membrane potential of mitochondria in A10 smooth muscle cells from rats; type: functional; details: Rattus norvegicus, read-out: ED50 (the source's name)
[8] = test system: HepG2; experiment: (§1) Effective concentration required for stimulation of glucose utilization in Hepatocytes (HEP-G2 cells); type: functional, cell-based; details: Homo sapiens
Procedure, shortened: (§2)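 HEP-G2 glucose oxidation: 2×10^4 cells/well incubated overnight at 37 °C, 5% CO2. Compounds diluted from 100× DMSO stocks into medium with 10 μCi/mL D-(5-3H)-glucose, in duplicate, 3 h at 37 °C. Lysed with 10% TCA; 3H-water separated by evaporation and counted. Mean ± SEM of three experiments.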

[9] = test system: HepG2; experiment: (§3) Maximum effect on glucose utilization in HepG2 cells expressed as % of full stimulation; type: functional; details: Homo sapiens; procedure, shortened: as §2
[10] = organism: Rattus norvegicus; experiment: Inhibitory effect on insulin release from rat islets; type: functional, organism-based
[11] = organism: Rattus norvegicus; experiment: Efficacy to inhibit insulin release from rat islets; type: functional, organism-based
[12] = test system: Beta-TC3; experiment: Effect on membrane potential of mitochondria in beta-TC3 cells […]; type: functional; details: Mus musculus, read-out: ED50 (the source's name)
[13] = test system: A10; experiment: Effect on membrane potential of mitochondria of A10 smooth muscle cells in rats; type: functional; details: Rattus norvegicus, read-out: ED50 (the source's name)
[14] = test system: Beta-TC3; experiment: Effect on membrane potential of mitochondria of beta-TC3 cells in rats; type: functional, Rattus norvegicus; details: Mus musculus, read-out: ED50 (the source's name)
[15] = test system: HepG2; experiment: as §3; type: functional, Rattus norvegicus; details: Homo sapiens; procedure, shortened: as §2
[16] = organism: Rattus norvegicus; experiment: Effect on insulin release from rat islets; type: functional, organism-based
[17] = organism: Rattus norvegicus; experiment: Efficacy on insulin release from rat islets; type: functional, organism-based
[18] = test system: HepG2; experiment: as §1; type: functional, cell-based, Rattus norvegicus; details: Homo sapiens; procedure, shortened: as §2
[19] = organism: Rattus norvegicus; experiment: Effective concentration required relaxation of precontracted rat aorta ring; type: functional, organism-based

**Q.** What does the source list for `N#CN/C(=N\C1(c2cccc(Cl)c2)CCC1)Nc1cc(C(F)(F)F)cc(C(F)(F)F)c1`?
**A.** Efficacy [1]: 66%; IC50 [2]: 2.8 µM; IC50 [3]: 20 µM

**Q.** `CC(C)/N=C(\NC#N)Nc1cc(C(F)(F)F)cc(C(F)(F)F)c1` was tested. Which Efficacy [1] did it give?
**A.** Its Efficacy is 20%.

**Q.** And the IC50 [2]?
**A.** The IC50 was 41.4 µM.

**Q.** And the IC50 [4]?
**A.** Its IC50 is “Not Active”.

**Q.** Which IC50 [5] does the source give for `CC(C)/N=C(\NC#N)Nc1cc(Cl)cc(Cl)c1` here?
**A.** The IC50 was “Not Active”.

**Q.** And the IC50 [6]?
**A.** Its IC50 is 52 µM.

**Q.** And the IC50 [4]?
**A.** Its IC50 is “Not Active”.

**Q.** `N#CN/C(=N\C1CCCC1)Nc1cc(Cl)cc(Cl)c1` was tested. Which Efficacy [1] did it give?
**A.** The Efficacy was 18%.

**Q.** What about the IC50 [2] of the same compound?
**A.** Its IC50 is 28.7 µM.

**Q.** What about the IC50 [3] of the same compound?
**A.** Its IC50 is 12 µM.

**Q.** And the IC50 [6]?
**A.** Its IC50 is 75 µM.

**Q.** Which Efficacy [1] does the source give for `C[C@H](/N=C(\NC#N)Nc1cc(Cl)cc(Cl)c1)c1ccccc1` here?
**A.** Its Efficacy is 27%.

**Q.** And the IC50 [2]?
**A.** The IC50 was 39.8 µM.

**Q.** And the IC50 [3]?
**A.** The IC50 was 25 µM.

**Q.** Which results are given for `CC(C)CC/N=C(\NC#N)Nc1cc(F)cc(F)c1`?
**A.** IC50 [5]: Not Active; IC50 [6]: 85 µM; IC50 [4]: Not Active

**Q.** With `CC(C)CC/N=C(\NC#N)Nc1cccnc1` as the compound, how does the Efficacy [1] read?
**A.** Its Efficacy is 23%.

**Q.** And the IC50 [2]?
**A.** Its IC50 is 1.2 µM.

**Q.** And the IC50 [4]?
**A.** Its IC50 is “Not Active”.

**Q.** What does the source list for `CC(N/C(=N\C#N)Nc1ccncc1)C(C)(C)C` (stereo unspecified) [PINACIDIL ANHYDROUS]?
**A.** IC50 [2]: > 100 µM; IC50 [6]: 0.8 µM; IC50 [4]: Not Active

**Q.** Which results are given for `N#CN/C(=N\C1CCCC1)Nc1cc(C(F)(F)F)cc(C(F)(F)F)c1`?
**A.** EC50 [7]: 1 µM; Efficacy [1]: 65%; IC50 [2]: 5.45 µM; IC50 [3]: 4.7 µM; EC50 [8]: 10.4 µM; Emax [9]: 95%; IC50 [6]: > 300 µM; IC50 [10]: 1.24 µM; Efficacy [11]: 65%; EC50 [12]: > 30 µM

**Q.** How did the Efficacy [1] turn out when `C[C@@H](/N=C(\NC#N)Nc1cc(C(F)(F)F)cc(C(F)(F)F)c1)C(C)(C)C` was run?
**A.** The Efficacy was 68%.

**Q.** And the IC50 [2]?
**A.** Its IC50 is 4.4 µM.

**Q.** What about the IC50 [3] of the same compound?
**A.** Its IC50 is 18 µM.

**Q.** What about the IC50 [6] of the same compound?
**A.** Its IC50 is 20.3 µM.

**Q.** Which results are given for `CC(C)CC/N=C(\NC#N)Nc1cc(C(F)(F)F)cc(C(F)(F)F)c1`?
**A.** Efficacy [1]: 77%; IC50 [3]: 4.7 µM

**Q.** Which Efficacy [1] does the source give for `CCC(C)(C)/N=C(\NC#N)Nc1cc(Cl)cc(Cl)c1` here?
**A.** Its Efficacy is 32%.

**Q.** What about the IC50 [2] of the same compound?
**A.** The IC50 was 48.5 µM.

**Q.** And the IC50 [3]?
**A.** Its IC50 is 24 µM.

**Q.** For `COc1cc(N/C(=N/C2CCCC2)NC#N)cc(C(F)(F)F)c1`, which IC50 [5] is on record?
**A.** The IC50 was “Not Active”.

**Q.** And the IC50 [6]?
**A.** The IC50 was 75 µM.

**Q.** What about the IC50 [4] of the same compound?
**A.** Its IC50 is “Not Active”.

**Q.** For `CC(C)CC/N=C(\NC#N)Nc1cc(Cl)cc(Cl)c1`, which EC50 [13] is on record?
**A.** Its EC50 is 2 µM.

**Q.** What about the Efficacy [1] of the same compound?
**A.** The Efficacy was 60%.

**Q.** What about the IC50 [2] of the same compound?
**A.** Its IC50 is 4.2 µM.

**Q.** What about the EC50 [14] of the same compound?
**A.** Its EC50 is greater than 30 µM.

**Q.** What about the IC50 [3] of the same compound?
**A.** Its IC50 is 0.8 µM.

**Q.** What about the Emax [15] of the same compound?
**A.** The Emax was 98%.

**Q.** And the IC50 [16]?
**A.** The IC50 was 3.8 µM.

**Q.** And the Efficacy [17]?
**A.** The Efficacy was 72%.

**Q.** What about the EC50 [18] of the same compound?
**A.** Its EC50 is 22 µM.

**Q.** `CCC/N=C(\NC#N)Nc1cc(C(F)(F)F)cc(C(F)(F)F)c1` was tested. Which Efficacy [1] did it give?
**A.** The Efficacy was 53%.

**Q.** And the IC50 [3]?
**A.** Its IC50 is 19 µM.

**Q.** Which results are given for `CC(C)C(C)/N=C(\NC#N)Nc1cc(C(F)(F)F)cc(C(F)(F)F)c1` (stereo unspecified)?
**A.** Efficacy [1]: 69%; IC50 [2]: 5.2 µM; IC50 [3]: 5.5 µM; IC50 [6]: 17.6 µM

**Q.** What does the source list for `C[C@@H](/N=C(\NC#N)Nc1cc(Cl)cc(Cl)c1)c1ccccc1`?
**A.** Efficacy [1]: 22%; IC50 [2]: 16.1 µM; IC50 [6]: 43.8 µM; IC50 [4]: Not Active

**Q.** Which results are given for `CCC(C)(C)/N=C(\NC#N)Nc1cc(C(F)(F)F)cc(C(F)(F)F)c1`?
**A.** IC50 [5]: Not Active; IC50 [4]: Not Active

**Q.** With `CC1=Nc2ccc(Cl)cc2S(=O)(=O)N1` [DIAZOXIDE] as the compound, how does the Efficacy [1] read?
**A.** The Efficacy was 23%.

**Q.** What about the IC50 [3] of the same compound?
**A.** Its IC50 is 13.7 µM.

**Q.** What about the IC50 [6] of the same compound?
**A.** The IC50 was 12.8 µM.

**Q.** `C[C@H](/N=C(\NC#N)Nc1cc(C(F)(F)F)cc(C(F)(F)F)c1)C(C)(C)C` was tested. Which Efficacy [1] did it give?
**A.** The Efficacy was 67%.

**Q.** What about the IC50 [2] of the same compound?
**A.** Its IC50 is 13.7 µM.

**Q.** What about the IC50 [3] of the same compound?
**A.** Its IC50 is 12 µM.

**Q.** And the IC50 [6]?
**A.** Its IC50 is 11.9 µM.

**Q.** For `N#C/N=C(\Nc1cccnc1)NC1(c2cccc(Cl)c2)CCC1`, which EC50 [19] is on record?
**A.** The EC50 was 113 µM.
